Rows were chosen to be rich in hits. Some 1.8% of all compounds tested hit in one or more screens of this group.
NPY-Y2 PAM-ag: human NPY-Y2 potentiation or agonism, primary screen | hit rate 0.45% among 220,000 | P49146 | activation, % at 3.6 µM | cells expressing NPY-Y2, potentiator/agonist read-out; in the data active = activation above about 27%;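 note: cells stimulated with NPY near EC25 plus isoproterenol at EC100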
Target sequence (P49146 whole entry, looked up): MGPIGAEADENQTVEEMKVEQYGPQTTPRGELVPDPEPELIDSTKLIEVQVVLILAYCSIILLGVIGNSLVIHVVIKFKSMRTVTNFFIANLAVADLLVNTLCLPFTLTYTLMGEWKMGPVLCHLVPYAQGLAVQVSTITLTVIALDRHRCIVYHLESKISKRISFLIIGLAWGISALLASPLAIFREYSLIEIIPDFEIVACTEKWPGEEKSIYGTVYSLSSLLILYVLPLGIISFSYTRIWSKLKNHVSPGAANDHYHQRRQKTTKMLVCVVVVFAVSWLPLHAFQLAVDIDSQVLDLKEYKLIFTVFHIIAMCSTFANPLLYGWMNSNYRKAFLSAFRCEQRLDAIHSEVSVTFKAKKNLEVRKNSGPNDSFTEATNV
NPY-Y2 antag: NPY-Y2 (human) receptor antagonism; P49146; NPY-Y2 expressing cells, antagonist mode; inhibition, % at 2.7 µM; hit rate 0.99% among 140,000; in the data active = inhibition above about 17%
NPY Y1 blocker: antagonists of human neuropeptide Y receptor Y1; hit rate 1% among 200,000; HEK293-CNG Y1 cells, membrane potential fluorescence; NPY at EC95, then isoproterenol; P25929; inhibition, % at 3.6 µM;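 active = inhibition above the campaign mean inhibition of all tested compounds plus 3 SD, cut at about 20% in these data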
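Benchmarks – high control isoproterenol alone, low control NPY with isoproterenol · Material – HEK293 Y1/CNG channel cell line · Times – dye 3 h, compound 60 min room temperature, stimulation 45 min · Probe or stimulus – NPY (25 nM), isoproterenol (1 µM), Ro 20-1724 (25 µM) · Evaluation – % inhibition of NPY effect · Signal – fluorescence, membrane potential probe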
NPY1 pot ag: human NPY-Y1 potentiation or agonism, primary screen | activation, % at 3.6 µM | P25929 | NPY-Y1 expressing cells, potentiator/agonist activation | hit rate 0.37% among 220,000; in the data active = activation above about 33%, passing the limit was not always enough;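 note: cells stimulated with NPY at EC10 then isoproterenol at EC100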
Numbers stand for hits; i = inactive; nt = not tested or not shown.

SMILES	NPY-Y2 PAM-ag	NPY-Y2 antag	NPY Y1 blocker	NPY1 pot ag
COc1ccc(CCNC(=O)c2ccc3ccccc3n2)cc1OC	i	nt	20	i
S=c1[nH]nc(-c2cccnc2)o1	i	i	i	i
Cc1nnc(SCC(=O)N2CCN(c3ccccc3)CC2)n(N)c1=O	i	nt	i	i
Cn1cc([N+](=O)[O-])c(C(=O)n2cccn2)n1	i	nt	nt	i
CCOC(=O)Cc1nn(Cc2nc(-c3ccc(C#N)cc3)cs2)c(=O)c2ccccc12	i	nt	nt	i
CC(C)Nc1ccc(Nc2ccnc3cc4ccccc4cc23)cc1	75.1	nt	nt	80.8
CN(C)C(=O)C1C2NC(=S)N(c3cccc(Cl)c3)C1(C)Oc1ccc(Cl)cc12 (stereo not given)	29	nt	i	51
CCC(C)(C(=O)NC1CCCCC1)N(Cc1cccs1)C(=O)Cc1cccs1 (stereo not given)	i	39.2	59.0	i
COc1ccc2sc(N(CCN(C)C)C(=O)/C=C/c3cccs3)nc2c1	41.3	nt	i	41.6
O=C(NCCCn1ccnc1)c1cc(-c2cccc(O)c2)on1	i	nt	nt	i
COc1cccc(CN2CCC(N(CCc3ccccc3)Cc3ccccc3)CC2)c1OC	i	30.9	34.5	i
CC1CC(=O)NN=C1c1ccc(N)c([N+](=O)[O-])c1 (stereo not given)	i	77.9	64.9	i
O=C(c1cnccn1)N(Cc1cccs1)C1(C(=O)NC2CCCCC2)CCCCC1	i	20.8	38.2	i
N#Cc1c(NC(=O)CSc2nc3ccccc3s2)sc2c1CCCC2	i	i	i	i
CCCOc1ccccc1C1CC(=O)NC2=C1C(=O)CCC2 (stereo not given)	i	i	i	i
Cc1cccc(/C(N)=N/OC(=O)CCCN2C(=O)c3ccccc3C2=O)c1	i	i	29	i
Cc1ccc(OCC(=O)Nc2ccccc2-c2ccccc2)cc1	i	i	i	i
CC(C)(c1ccccc1)c1ccc(OCC(O)CNC2CCN(Cc3ccccc3)CC2)cc1 (stereo not given)	i	nt	21	i
CCOC(=O)N1CCC(n2c(SCC(=O)NCc3ccccc3)nc3ccccc3c2=O)CC1	i	i	i	i
COC(=O)CNC(=O)c1cccc(F)c1	i	i	i	i
O=C(NCc1ccco1)c1ccccc1-c1nc(-c2ccc(F)cc2)no1	i	nt	nt	i
CC(=O)NC(NC(=S)Nc1ccc(N=Nc2ccccc2)cc1)C(Cl)(Cl)Cl (stereo not given)	i	i	i	46
OCCNCc1cc(Br)ccc1OCc1ccc(Cl)cc1Cl	i	28.1	43.0	i
Clc1ccc(CN(Cc2ccc(Cl)cc2)c2nn[nH]n2)cc1	i	nt	31.3	i
O=C(COc1ccc([N+](=O)[O-])cc1)N(Cc1ccccc1)Cc1ccccc1	i	22.9	20.9	i
SMILES	NPY-Y2 PAM-ag	NPY-Y2 antag	NPY Y1 blocker	NPY1 pot ag
COc1ccc(/C=C/C(=O)c2ccc(O)cc2)cc1COc1ccc(F)cc1	i	i	i	i
COc1ccc(-c2nnc(CSc3nc4ccccc4c(=O)n3CC(C)C)o2)cc1OC	i	28	26	i
Cc1cccc(NS(=O)(=O)c2ccc(NC(=O)CN(c3cc([N+](=O)[O-])ccc3C)S(C)(=O)=O)cc2)c1	42.0	i	i	50.5
CCOc1ccc(OCC(O)CNC2CCN(Cc3ccccc3)CC2)cc1 (stereo not given)	i	19	30	i
COC(=O)CNC(c1ccccc1)c1cc(Br)ccc1NC(=O)CNC(=O)OCc1ccccc1 (stereo not given)	i	29	25	i
CCOC(=O)CSc1nc2ccccc2c(=O)n1CC	i	i	i	i
COc1ccc(N(C(=O)CCl)C(C(=O)NCCc2ccccc2)c2cccs2)cc1 (stereo not given)	35.1	i	i	54.1
CCC(CC)C1C(C#N)=C(N)Oc2n[nH]c(-c3ccccc3)c21 (stereo not given)	37.8	i	i	49.0
COc1ccc(-c2nnc(OCc3nc4ccccc4n3C)c3ccccc23)cc1	i	i	i	i
c1cc2ccc3ccc(CN4CCOCC4)c4ccc(c1)c2c34	i	i	i	i
N#Cc1c(NC(=O)CSc2ccccn2)oc(-c2ccccc2)c1-c1ccccc1	i	21	38	i
CC(C)C(NC(=O)c1ccc(C(C)(C)C)cc1)C(=O)Nc1cccc(S(N)(=O)=O)c1 (stereo not given)	36.8	nt	i	42.6
O=C(c1cnccn1)N(Cc1cccs1)C1(C(=O)NC2CCCC2)CCCCC1	i	25.8	42.4	i
CC(C)(C)C1CCc2c(sc3nc(SCC(=O)O)nc(N)c23)C1 (stereo not given)	101.1	nt	nt	105.5
O=C(COC(=O)c1cc2ccccc2cc1O)NC(=O)NCc1ccco1	i	nt	20.6	i
FC(F)(F)c1cccc(Cc2noc(CN3CCC(c4ccncc4)CC3)n2)c1	i	nt	i	i
O=C(Cc1cccs1)N(Cc1cccs1)C1(C(=O)NC2CCCCC2)CCCCC1	i	37.3	51.8	i
CC(=O)c1sc(NC(=O)C2(F)C(F)(F)C(F)(F)C(F)(F)C(F)(F)C2(F)F)nc1C	54	i	i	56
Cc1cc(C)n(-c2ccc(S(=O)(=O)N3CCOCC3)cc2[N+](=O)[O-])n1	i	nt	nt	i
CC1=C/C(=N\OS(=O)(=O)c2ccccc2)C(C)=CC1=O	57.0	i	i	54.3
Cc1nnc(NC(=O)CCSc2ccc(Cl)cc2)s1	i	nt	i	i
N#CCSc1nc2c(sc(=S)n2Cc2ccco2)c(=O)n1-c1ccc(F)cc1	i	20.0	23.9	i
CC1CCC(C(C)C)C(OCC(O)CNC(C)C)C1 (stereo not given)	98	nt	nt	107
COC(=O)CSc1nc(N)c2c3c(sc2n1)CCCC3	i	i	i	i
CCc1cccc(NC(=O)c2cc(S(=O)(=O)N(C)C)ccc2N2CCCC2)c1	i	nt	i	i
SMILES	NPY-Y2 PAM-ag	NPY-Y2 antag	NPY Y1 blocker	NPY1 pot ag
CCc1ccccc1NC(=O)N1CCc2ccccc21	i	nt	nt	i
Cc1nn(Cc2ccc(F)cc2)c(C)c1NC(=O)c1cnn2c1NC(c1cccs1)CC2C(F)(F)F (stereo not given)	i	i	i	i
O=C(/C=C/c1ccc(Cl)cc1)NC(=S)NN1CCCCC1c1cccnc1 (stereo not given)	i	40	i	i
CC1(C)CC(NC(=O)CCc2nnc(CCCCc3ccccc3)o2)CCO1 (stereo not given)	i	nt	i	i
COC(=O)c1cc(NS(=O)(=O)c2ccc(NC(C)=O)cc2)cc(C(=O)OC)c1	i	i	i	i
COc1ccc(Cn2c(SCc3cc(C)ccc3C)nc3cc(OC)c(OC)cc3c2=N)cc1	i	55.0	47.1	i
COc1ccc(C2C(C(=O)Nc3cc(OC)c(OC)c(OC)c3)c3ccccc3C(=O)N2C)cc1 (stereo not given)	31	nt	i	37
CC(CCc1ccccc1)NC(=O)COC(=O)c1ccc(S(C)(=O)=O)c([N+](=O)[O-])c1 (stereo not given)	52	nt	i	66
C/C=C(/C)C(=O)O[C@@H]1[C@H](OC(=O)C=C(C)C)c2c(ccc3ccc(=O)oc23)OC1(C)C	i	i	i	i
COc1ccc(C(C)(C)C)cc1NC(=O)c1cc(S(=O)(=O)N(C)C)ccc1N1CCCC1	i	21.9	24.6	i
CCC(C)(C)NC(=O)C(c1ccncc1)N(C(=O)Cn1nnc2ccccc21)c1cc2c(cc1C(C)=O)OCO2 (stereo not given)	i	nt	i	i
CCOCCn1c(CN2CCc3ccccc3C2)nc2c1c(=O)n(C)c(=O)n2C	i	nt	nt	i
COc1ccc(C(=O)Nc2cccc(OC)c2)cc1	i	i	i	i
O=C1N(Cc2cccc(Cl)c2)C[C@@H]2C[C@@H](c3cccn3-c3ccccn3)N3CCC[C@@]123	i	nt	i	i
